For one compound, Activity and CC50 results are on record in ChEMBL document CHEMBL1649306, “Arylimidamide DB766, a potential chemotherapeutic candidate for Chagas' disease treatment” (Antimicrob Agents Chemother, 2010).

One series relates to Mus musculus. Kind of series: Toxicity in female Swiss-Webster mouse assessed as mortality at cumulative dose of 200 mg/kg, ip measured after 48 hrs. In kind it is organism-based. Further details: dose 200 mg/kg, route intraperitoneal. Particulars: in vivo. The method, boiled down: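 Uninfected 8–10-week-old female and male Swiss Webster and C3H/He (H-2k) mice injected i.p. on day 1 every 2 h with escalating doses: 5, 15, 30, 50 and 100 mg/kg (cumulative 20, 50, 100, 200 mg/kg). Toxic and subtoxic signs inspected on days 2–3 per OECD guidelines; tolerated dose set at 48 h.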

In the next series the test system is Trypanosoma cruzi. Description: Antitrypanosomal activity against Trypanosoma cruzi Columbian bloodstream forms infected in C3H mouse assessed as decrease in cardiac parasite load at 100 mg/kg/day, ip administered 5 days postinfection for 10 consecutive days measured after 43 days. To be noted: route intraperitoneal. The series is classed as functional. Further details: scale not given: the % may be the effect or the level left. The method in brief: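 Male C3H/He mice infected i.p. with 5 × 10^3 Colombian strain bloodstream forms, given 100 mg/kg/day i.p. daily for 10 days. At 43 dpi, H&E-stained 3 μm heart sections scored for amastigote nests and infiltrates (>10 mononuclear cells) over at least 100 fields. Three sections each from at least three mice.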

Series [1] in a line: Cardiotoxicity against Swiss-Webster mouse cardiomyocytes assessed as creatine kinase cardiac isotype level by MTT assay. The series is classed as toxicity, Heart, Cardiomyocyte. To be noted: read-out: LC50 (the source's name). The method, boiled down:
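Embryonic cardiomyocytes from Swiss mice, uninfected, exposed to 0 to 96 μM in DMEM at 37°C. Viability followed by CK-MB released into culture supernatant, alongside light-microscopy checks of morphology and spontaneous contraction; assays at least three times in duplicate.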
On the technique in general: Formazan colour is commonly taken as a measure of viable cells.

Turning to `CC(C)Oc1cc(NC(=N)c2ccccn2)ccc1-c1ccc(-c2ccc(NC(=N)c3ccccn3)cc2OC(C)C)o1`, the values for the Activity result in the series with Mus musculus and in the series with Trypanosoma cruzi were “Non-toxic” and 95%, respectively. The CC50 in series [1] was > 10.6 µM.
